Results published in ChEMBL document CHEMBL1152754, “18F-labeled flavones for in vivo imaging of beta-amyloid plaques in Alzheimer's brains” (Bioorg Med Chem, 2009).
Active and inactive are the calls of the source. No cut-off for these calls is given here.

Legend:
[1] = Displacement of [125I]DMFV from amyloid beta (1 to 42) aggregates
In short: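 Aβ(1-42) aggregated at 0.25 mg/mL in 10 mM sodium phosphate with 1 mM EDTA, pH 7.4, 37 °C for 42 h. Competition: 0.02 nM [125I]DMFV, test compound at 0.2 pM–400 µM, and aggregates in 10% EtOH, incubated 3 h at room temperature. Bound ligand collected on GF/B filters and gamma-counted. IC50 taken from displacement curves; Ki by Cheng-Prusoff using DMFV Kd 12.3 nM.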

Mus musculus = species on record: Mus musculus; assay: Binding affinity to amyloid beta (1 to 42) aggregates in Tg2576 mouse brain at 100 uM by fluorescent staining method; format: tissue-based
In short: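 Tg2576 transgenic mice (female, 20 months old) killed by decapitation under isoflurane; brains frozen in powdered dry ice and cut into 10 µm serial cryosections. Sections incubated with a 100 µM solution of fluorescent ligand in 50% ethanol, washed twice for 3 min in 50% ethanol, imaged by fluorescence microscopy (excitation 450–490 nm). Adjacent sections immunostained with anti-β-amyloid monoclonal antibody, DAB chromogen.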

Brain [2] = assay: Biodistribution in ddY mouse brain at 18.5 kBq, iv after 2 mins; format: ADME, organism-based; conditions: in vivo
In short: (§1)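 Normal ddY mice (5 weeks old, 22–25 g) received 18.5 kBq of 18F-labeled agent by tail-vein injection in 100 µL saline containing 5 µL ethanol. Killed under isoflurane anesthesia at each time point; organs removed and weighed, radioactivity gamma-counted. Expressed as %ID/g, mean ± SD of 4–5 mice per interval.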

Brain [3] = assay: Biodistribution in ddY mouse brain at 18.5 kBq, iv after 10 mins; format: ADME, organism-based; conditions: in vivo; in short: as §1
Blood [4] = assay: Biodistribution in ddY mouse blood at 18.5 kBq, iv after 60 mins; format: ADME, organism-based; conditions: in vivo, 1 h; in short: as §1
Blood [5] = assay: Biodistribution in ddY mouse blood at 18.5 kBq, iv after 30 mins; format: ADME, organism-based; conditions: in vivo, 0.5 h; in short: as §1
Blood [6] = assay: Biodistribution in ddY mouse blood at 18.5 kBq, iv after 2 mins; format: ADME, organism-based; conditions: in vivo; in short: as §1
Blood [7] = assay: Biodistribution in ddY mouse blood at 18.5 kBq, iv after 10 mins; format: ADME, organism-based; conditions: in vivo; in short: as §1
Brain [8] = assay: Biodistribution in ddY mouse brain at 18.5 kBq, iv after 30 mins; format: ADME, organism-based; conditions: in vivo, 0.5 h; in short: as §1
Brain [9] = assay: Biodistribution in ddY mouse brain at 18.5 kBq, iv after 60 mins; format: ADME, organism-based; conditions: in vivo, 1 h; in short: as §1
Bone [10] = assay: Biodistribution in ddY mouse bone at 18.5 kBq, iv after 2 mins; format: ADME, organism-based, Bone element; conditions: in vivo; in short: as §1
Bone [11] = assay: Biodistribution in ddY mouse bone at 18.5 kBq, iv after 10 mins; format: ADME, organism-based, Bone element; conditions: in vivo; in short: as §1
Bone [12] = assay: Biodistribution in ddY mouse bone at 18.5 kBq, iv after 30 mins; format: ADME, organism-based, Bone element; conditions: in vivo, 0.5 h; in short: as §1
Bone [13] = assay: Biodistribution in ddY mouse bone at 18.5 kBq, iv after 60 mins; format: ADME, organism-based, Bone element; conditions: in vivo, 1 h; in short: as §1

In the case of `CN(C)c1ccc(-c2cc(=O)c3cc(OCCOCCF)ccc3o2)cc1`, the Ki [1] is reported as 14.4 nM and the Activity (Mus musculus) is reported as “Active”.

A Ki [1] of 99 nM was found for `CNc1ccc(-c2cc(=O)c3cc(OCCF)ccc3o2)cc1` in this work.

A Ki [1] of 321 nM was found for `Nc1ccc(-c2cc(=O)c3cc(OCCOCCF)ccc3o2)cc1` in this work.

A Ki [1] of 260 nM was found for `Nc1ccc(-c2cc(=O)c3cc(F)ccc3o2)cc1` in this work.

A Ki [1] of 234 nM was found for `Nc1ccc(-c2cc(=O)c3cc(OCCF)ccc3o2)cc1` in this work.

A Drug uptake (Brain [2]) of 4.17 % ID/g, a Drug uptake (Brain [3]) of 3.62 % ID/g and a Drug uptake (Blood [4]) of 3.25 % ID/g were found for `CN(C)c1ccc(-c2cc(=O)c3cc(OCC[18F])ccc3o2)cc1` in this work. For the same compound, the Drug uptake (Blood [5]) was 2.53 % ID/g, the Drug uptake (Blood [6]) was 2.8 % ID/g and the Drug uptake (Blood [7]) was 2.71 % ID/g. It also gave a Drug uptake (Brain [8]) of 1.89 % ID/g, a Drug uptake (Brain [9]) of 2.19 % ID/g and a Drug uptake (Bone [10]) of 2.02 % ID/g. It also gave a Drug uptake (Bone [11]) of 2.83 % ID/g, a Drug uptake (Bone [12]) of 4.51 % ID/g and a Drug uptake (Bone [13]) of 6.21 % ID/g.

A Ki [1] of 73.9 nM was found for `CN(C)c1ccc(-c2cc(=O)c3cc(F)ccc3o2)cc1` in this work.

A Drug uptake (Brain [2]) of 2.89 % ID/g, a Drug uptake (Brain [3]) of 2.23 % ID/g and a Drug uptake (Blood [4]) of 1.88 % ID/g were found for `CN(C)c1ccc(-c2cc(=O)c3cc(OCCOCCOCC[18F])ccc3o2)cc1` in this work. The Drug uptake (Blood [5]) was 1.4 % ID/g, the Drug uptake (Blood [6]) was 2.35 % ID/g and the Drug uptake (Blood [7]) was 1.5 % ID/g. For the same compound, the Drug uptake (Brain [8]) was 1.31 % ID/g, the Drug uptake (Brain [9]) was 1.37 % ID/g and the Drug uptake (Bone [10]) was 1.53 % ID/g. It also gave a Drug uptake (Bone [11]) of 2.38 % ID/g, a Drug uptake (Bone [12]) of 4.06 % ID/g and a Drug uptake (Bone [13]) of 5.21 % ID/g.

A Ki [1] of 234 nM was found for `Nc1ccc(-c2cc(=O)c3cc(OCCOCCOCCF)ccc3o2)cc1` in this work.

For `CN(C)c1ccc(-c2cc(=O)c3cc(OCCOCCOCCF)ccc3o2)cc1`, the Ki [1] was 19.3 nM and the Activity (Mus musculus) was “Active”.

A Ki [1] of 110 nM was found for `CNc1ccc(-c2cc(=O)c3cc(F)ccc3o2)cc1` in this work.

In the case of `CN(C)c1ccc(-c2cc(=O)c3cc(OCCF)ccc3o2)cc1`, the Ki [1] is reported as 5.3 nM and the Activity (Mus musculus) is reported as “Active”.

A Ki [1] of 54.5 nM was found for `CNc1ccc(-c2cc(=O)c3cc(OCCOCCF)ccc3o2)cc1` in this work.

A Drug uptake (Brain [2]) of 3.54 % ID/g, a Drug uptake (Brain [3]) of 2.75 % ID/g and a Drug uptake (Blood [4]) of 2.94 % ID/g were found for `CN(C)c1ccc(-c2cc(=O)c3cc(OCCOCC[18F])ccc3o2)cc1` in this work. It also gave a Drug uptake (Blood [5]) of 2.5 % ID/g, a Drug uptake (Blood [6]) of 2.09 % ID/g and a Drug uptake (Blood [7]) of 2.3 % ID/g. For the same compound, the Drug uptake (Brain [8]) was 2 % ID/g, the Drug uptake (Brain [9]) was 2.13 % ID/g and the Drug uptake (Bone [10]) was 1.13 % ID/g. For the same compound, the Drug uptake (Bone [11]) was 1.65 % ID/g, the Drug uptake (Bone [12]) was 2.42 % ID/g and the Drug uptake (Bone [13]) was 3.74 % ID/g.

A Ki [1] of 45.1 nM was found for `CNc1ccc(-c2cc(=O)c3cc(OCCOCCOCCF)ccc3o2)cc1` in this work.
